This note sets out measurements from ChEMBL document CHEMBL1137737, “Synthesis, antimicrobial and cytotoxic activities of 1,3,4-oxadiazoles, 1,3,4-thiadiazoles and 1,2,4-triazoles” (Eur J Med Chem, 2009).

Values after ≈ are worked out from the molar mass of the structure shown.

Common to all, as to type: functional
For test [1], the system named is Proteus vulgaris. Briefly: Antibacterial activity against Proteus vulgaris NCIM 2027 at 200 ug/disk after 24 hrs by agar disc-diffusion method. The settings on record: NCIM 2027, 24 h, read-out: DIZ. The essentials:
(§1)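 Sterile 6 mm filter-paper discs are soaked in compound solution in DMSO and placed on nutrient agar plates already inoculated with each organism. Plates are incubated at 37 °C. The diameter of the growth-inhibition zone is read after 24 h for bacteria and after 48 h for fungi.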
For orientation: In agar diffusion tests the substance spreads into inoculated agar from a disc or well.

The subject of test [2] is Curvularia lunata. Briefly: Antifungal activity against Curvularia lunata NCIM 716 at 200 ug/disk after 48 hrs by agar disc-diffusion method. The settings on record: NCIM 716, 48 h, read-out: DIZ. The essentials: as §1
Test [3] relates to Aspergillus niger. Briefly: Antifungal activity against Aspergillus niger NCIM 596 at 100 ug/disk after 48 hrs by agar disc-diffusion method. The settings on record: NCIM 596, 48 h, read-out: DIZ. The essentials: as §1
For test [4], the system named is Fusarium solani. Briefly: Antifungal activity against Fusarium solani NCIM 1330 at 200 ug/disk after 48 hrs by agar disc-diffusion method. The settings on record: NCIM 1330, 48 h, read-out: DIZ. The essentials:
as §1

The subject of test [5] is Curvularia lunata. Briefly: Antifungal activity against Curvularia lunata NCIM 716 at 100 ug/disk after 48 hrs by agar disc-diffusion method. The following applies: NCIM 716, 48 h, read-out: DIZ. The essentials:
as §1

The test system of test [6] is Bacillus subtilis. Briefly: Antibacterial activity against Bacillus subtilis NCIM 2063 at 100 ug/disk after 24 hrs by agar disc-diffusion method. The settings on record: NCIM 2063, 24 h, read-out: DIZ. The essentials:
as §1

Test [7] concerns Aspergillus niger. Briefly: Antifungal activity against Aspergillus niger NCIM 596 at 200 ug/disk after 48 hrs by agar disc-diffusion method. The following applies: NCIM 596, 48 h, read-out: DIZ. The essentials: as §1
The subject of test [8] is Bacillus subtilis. Briefly: Antibacterial activity against Bacillus subtilis NCIM 2063 at 200 ug/disk after 24 hrs by agar disc-diffusion method. The following applies: NCIM 2063, 24 h, read-out: DIZ. The essentials: as §1
The test system of test [9] is Proteus vulgaris. Briefly: Antibacterial activity against Proteus vulgaris NCIM 2027 at 100 ug/disk after 24 hrs by agar disc-diffusion method. The following applies: NCIM 2027, 24 h, read-out: DIZ. The essentials:
as §1

Test [10] concerns Staphylococcus aureus. Briefly: Antibacterial activity against Staphylococcus aureus NCIM 5021 at 200 ug/disk after 24 hrs by agar disc-diffusion method. The following applies: NCIM 5021, 24 h, read-out: DIZ. The essentials: as §1
For test [11], the system named is Klebsiella pneumoniae. Briefly: Antibacterial activity against Klebsiella pneumoniae NCIM 2957 at 100 ug/disk after 24 hrs by agar disc-diffusion method. The settings on record: NCIM 2957, 24 h, read-out: DIZ. The essentials: as §1
The subject of test [12] is Klebsiella pneumoniae. Briefly: Antibacterial activity against Klebsiella pneumoniae NCIM 2957 at 200 ug/disk after 24 hrs by agar disc-diffusion method. The settings on record: NCIM 2957, 24 h, read-out: DIZ. The essentials:
as §1

The subject of test [13] is Staphylococcus aureus. Briefly: Antibacterial activity against Staphylococcus aureus NCIM 5021 at 100 ug/disk after 24 hrs by agar disc-diffusion method. The settings on record: NCIM 5021, 24 h, read-out: DIZ. The essentials:
as §1

Test [14] concerns Fusarium solani. Briefly: Antifungal activity against Fusarium solani NCIM 1330 at 100 ug/disk after 48 hrs by agar disc-diffusion method. The settings on record: NCIM 1330, 48 h, read-out: DIZ. The essentials: as §1
Test [15] relates to Fusarium solani. Briefly: Antifungal activity against Fusarium solani NCIM 1330 after 48 hrs by microdilution susceptibility method. The following applies: NCIM 1330, 48 h. The essentials: (§2)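 This is a microdilution susceptibility test. Organism suspensions are inoculated into wells holding the dilution series, then incubated at 36 °C for 24 h (bacteria) or 48 h (fungi). MIC is the lowest concentration giving no turbidity, i.e. complete inhibition of visible growth.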
In general terms: In broth dilution the organism is exposed to a series of concentrations in liquid medium.

Test [16] has as its system Staphylococcus aureus. Briefly: Antibacterial activity against Staphylococcus aureus NCIM 5021 after 24 hrs by microdilution susceptibility method. The settings on record: NCIM 5021, 24 h. The essentials:
as §2

Test [17] concerns Curvularia lunata. Briefly: Antifungal activity against Curvularia lunata NCIM 716 after 48 hrs by microdilution susceptibility method. The settings on record: NCIM 716, 48 h. The essentials:
as §2

`O=S(=O)(Cc1nnc(-c2ccccc2Cl)o1)c1ccccc1`: the zone of inhibition at 200 µg/disc was 17 mm with Proteus vulgaris [1]; 22 mm in the test on Curvularia lunata [2]; 20 mm in the test on Fusarium solani [4]; 17 mm with Aspergillus niger [7]; 17 mm with Bacillus subtilis [8]; 16 mm in the test with Staphylococcus aureus [10]. For the same molecule, the zone of inhibition at 200 µg/disc in the test with Klebsiella pneumoniae [12] stood at 15 mm. For the same molecule, the zone of inhibition at 100 µg/disc in the test on Aspergillus niger [3] stood at 15 mm; in the test with Curvularia lunata [5], 18 mm; in the test with Bacillus subtilis [6], 16 mm; in the test on Proteus vulgaris [9] it was 14 mm; in the test on Klebsiella pneumoniae [11], 12 mm; with Staphylococcus aureus [13], 14 mm. Further, in the test on Fusarium solani [14], the zone of inhibition at 100 µg/disc was determined as 16 mm.
Regarding `O=S(=O)(Cc1nnc(-c2ccccc2)o1)c1ccc(Cl)cc1`, the zone of inhibition at 200 µg/disc stood at 15 mm in the test on Proteus vulgaris [1]; 17 mm in the test with Curvularia lunata [2]; 20 mm with Fusarium solani [4]; 19 mm with Aspergillus niger [7]; 17 mm with Bacillus subtilis [8]; 18 mm in the test on Staphylococcus aureus [10]. Also, in the test on Klebsiella pneumoniae [12], the zone of inhibition at 200 µg/disc was 16 mm. The molecule further gave an MIC against Fusarium solani [15] of 400 µg/mL (≈ 1190 µM). Besides, the zone of inhibition at 100 µg/disc in the test with Aspergillus niger [3] came out at 16 mm; in the test on Curvularia lunata [5] it was 15 mm; in the test with Bacillus subtilis [6] it was 15 mm; with Proteus vulgaris [9], 12 mm; with Klebsiella pneumoniae [11] it was 14 mm; in the test with Staphylococcus aureus [13], 15 mm. In addition, in the test with Fusarium solani [14], the zone of inhibition at 100 µg/disc came to 16 mm.
Turning to `O=S(=O)(Cc1nnc(-c2ccccc2)o1)c1ccccc1`, the zone of inhibition at 200 µg/disc in the test on Proteus vulgaris [1] is 17 mm; in the test on Curvularia lunata [2], 19 mm; in the test with Fusarium solani [4], 18 mm; in the test on Aspergillus niger [7], 17 mm; in the test on Bacillus subtilis [8], 13 mm; in the test with Staphylococcus aureus [10], 15 mm. Further, in the test on Klebsiella pneumoniae [12], the zone of inhibition at 200 µg/disc amounted to 18 mm. Also, the zone of inhibition at 100 µg/disc was 14 mm in the test on Aspergillus niger [3]; 15 mm with Curvularia lunata [5]; 11 mm in the test with Bacillus subtilis [6]; 14 mm in the test on Proteus vulgaris [9]; 16 mm with Klebsiella pneumoniae [11]; 12 mm with Staphylococcus aureus [13]. In addition, the zone of inhibition at 100 µg/disc in the test with Fusarium solani [14] came to 15 mm.
Turning to `O=S(=O)(Cc1ccccc1)Cc1nnc(-c2ccccc2)o1`, the zone of inhibition at 200 µg/disc is 15 mm in the test with Proteus vulgaris [1]; 22 mm in the test on Curvularia lunata [2]; 20 mm with Fusarium solani [4]; 17 mm with Aspergillus niger [7]; 17 mm with Bacillus subtilis [8]; 18 mm in the test with Staphylococcus aureus [10]. In the test on Klebsiella pneumoniae [12], the zone of inhibition at 200 µg/disc came out at 18 mm. Moreover, the MIC in the test with Fusarium solani [15] and against Staphylococcus aureus [16] was 400 µg/mL (≈ 1270 µM) in each case. In addition, the zone of inhibition at 100 µg/disc with Aspergillus niger [3] came to 16 mm; in the test with Curvularia lunata [5], 18 mm; in the test on Bacillus subtilis [6], 14 mm; in the test on Proteus vulgaris [9] it was 12 mm; in the test with Klebsiella pneumoniae [11] it was 15 mm; with Staphylococcus aureus [13] it was 16 mm. In addition, in the test with Fusarium solani [14], the zone of inhibition at 100 µg/disc was found to be 17 mm.
In the case of `O=S(=O)(Cc1ccccc1)Cc1nnc(-c2ccccc2Cl)o1`, the zone of inhibition at 200 µg/disc in the test on Proteus vulgaris [1] was 17 mm; in the test with Curvularia lunata [2], 23 mm; in the test with Fusarium solani [4] it was 19 mm; with Aspergillus niger [7], 21 mm; with Bacillus subtilis [8] it was 18 mm; in the test on Staphylococcus aureus [10] it was 20 mm. Moreover, in the test with Klebsiella pneumoniae [12], the zone of inhibition at 200 µg/disc stood at 16 mm. Further, the MIC in the test on Fusarium solani [15], in the test with Staphylococcus aureus [16] and in the test on Curvularia lunata [17] was 400 µg/mL (≈ 1150 µM) in each case. Moreover, the zone of inhibition at 100 µg/disc in the test with Aspergillus niger [3] is 18 mm; in the test on Curvularia lunata [5] it was 18 mm; with Bacillus subtilis [6] it was 15 mm; in the test with Proteus vulgaris [9], 15 mm; in the test on Klebsiella pneumoniae [11], 14 mm; with Staphylococcus aureus [13], 17 mm. Besides, the zone of inhibition at 100 µg/disc in the test on Fusarium solani [14] stood at 17 mm.

The term MIC denotes the lowest concentration found to suppress growth.
